Measurements gathered from unrelated publications.
Converted amounts (≈) assume the structure as drawn.
Organism: Escherichia coli
Observed: microbial growth

CSc1ccc(/C=C/c2cc(/C=C3\Sc4ccccc4N3CCCN3CCCC3)c3ccccc3[n+]2C)cc1.[I-]
MIC (broth dilution; ATCCBAA2469): 32 µg/mL

COC(=O)c1cc(-c2cccc(NC(=O)Nc3ccc(Cl)cc3Cl)c2)on1
MIC (broth dilution; ATCC25922): > 64 µg/mL

C[n+]1c(/C=C/c2c[nH]c3ccccc23)cc(/C=C2\Sc3ccccc3N2CCCN2CCOCC2)c2ccccc21.[I-]
MIC (broth dilution; ATCCBAA2469): 64 µg/mL

CCCCCCC#Cc1cncc(-c2nnc(SCc3cc([N+](=O)[O-])cc([N+](=O)[O-])c3)n2C)c1
MIC: ≥ 20 µg/mL

CC1(C)S[C@@H]2[C@H](NC(=O)[C@H](N)c3ccccc3)C(=O)N2[C@H]1C(=O)O
MIC (broth dilution; ATCCBAA2469): > 64 µg/mL

Oc1cc(Cl)ccc1Oc1ccc(Cl)cc1Cl
MIC: > 3.2 µg/mL

C[C@H](CCC(=O)NCCCNCCCCNCCCN)[C@H]1CC[C@H]2[C@@H]3CC=C4C[C@@H](O)CC[C@]4(C)[C@H]3CC[C@]12C
MIC (broth dilution; MG1655; 20 h): 64 µg/mL (≈ 115 µM)

CN[C@H](CC(C)C)C(=O)N[C@H]1C(=O)N[C@@H](CC(N)=O)C(=O)N[C@H]2C(=O)N[C@H]3C(=O)N[C@H](C(=O)N[C@H](C(=O)O)c4cc(O)cc(O)c4-c4cc3ccc4O)[C@H](O)c3ccc(c(Cl)c3)Oc3cc2cc(c3O[C@@H]2O[C@H](CO)[C@@H](O)[C@H](O)[C@H]2O[C@H]2C[C@](C)(N)[C@H](O)[C@H](C)O2)Oc2ccc(cc2Cl)[C@H]1O
MIC (ATCC10798): > 32 µg/mL

COC(=O)c1cc(-c2ccc(OC)c(NC(=O)Nc3ccc(Cl)c(Cl)c3)c2)on1
MIC (broth dilution; ATCC25922): > 64 µg/mL

C[n+]1c(/C=C/c2c[nH]c3ccccc23)cc(/C=C2\Sc3ccccc3N2CCCN2CCCC2)c2ccccc21.[I-]
MIC (broth dilution; ATCCBAA2469): 4 µg/mL

COC(=O)c1cc(-c2cccc(NC(=O)Nc3c(C)cccc3C)c2)on1
MIC (broth dilution; ATCC25922): > 64 µg/mL

CO[C@H]1/C=C/O[C@@]2(C)Oc3c(C)c(O)c4c(O)c(c(/C=N/N5CCN(C)CC5)c(O)c4c3C2=O)NC(=O)/C(C)=C\C=C\[C@H](C)[C@H](O)[C@@H](C)[C@@H](O)[C@@H](C)[C@H](OC(C)=O)[C@@H]1C
MIC (broth dilution; ATCCBAA2469): > 64 µg/mL

COC(=O)c1cc(-c2cccc(NC(=O)Nc3cccc(Cl)c3)c2)on1
MIC (broth dilution; ATCC25922): > 64 µg/mL

CC1CCN(CCCN2/C(=C/c3cc[n+](C)c4ccccc34)Sc3ccccc32)CC1.[I-]
MIC (broth dilution; ATCCBAA2469): 0.5 µg/mL

COC(=O)c1cc(-c2cccc(NC(=O)Nc3cccc(C(F)(F)F)c3)c2)on1
MIC (broth dilution; ATCC25922): > 64 µg/mL

Fc1c(F)c(F)c(-c2c(F)c(F)c(F)c(F)c2F)c(F)c1F
MIC (ATCC25922): > 250 µg/mL

C[C@H]1COCCN1c1nc(NCc2cccnc2C(F)(F)F)c2cccnc2n1
MIC (broth dilution; 25922): 128 µg/mL (≈ 317 µM)

COC(=O)c1cc(-c2cccc(NC(=O)Nc3ccccc3F)c2)on1
MIC (broth dilution; ATCC25922): > 64 µg/mL
